Test results as given in ChEMBL document CHEMBL3758104, “Reinvestigating Old Pharmacophores: Are 4-Aminoquinolines and Tetraoxanes Potential Two-Stage Antimalarials?” (J Med Chem, 2016).
Calls of active or inactive are those of the source. No cut-off for these calls is given here.

How the values were obtained:
Plasmodium falciparum [1] = assay: Antimalarial activity against chloroquine-susceptible Plasmodium falciparum D6 after 48 hrs by [3H]hypoxanthine incorporation assay; type: functional, organism-based
Method in brief: (§1)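 P. falciparum D6 (Sierra I/UNC clone), W2 (Indochina I clone), TM91C235 (South-East Asian clone) cultured with compound; growth inhibition by [3H]hypoxanthine incorporation (modified Desjardins/Milhous method). Chloroquine, mefloquine, artemisinin as positive controls. IC50 in nM; technical triplicates, curve fits R2 0.96–1.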

[2] = Half life in mouse liver microsomes at 1 uM by LC-MS/MS analysis; type: ADME
HepG2 = assay: Cytotoxicity against human HepG2 cells after 48 hrs by MTT assay; type: cell-based; conditions: HepG2, 48 h
Plasmodium falciparum [3] = assay: Antimalarial activity against chloroquine-resistant Plasmodium falciparum W2 after 48 hrs by [3H]hypoxanthine incorporation assay; type: functional, organism-based; method in brief: as §1
[4] = Selectivity index, ratio of IC50 for human HepG2 cells to IC50 for chloroquine susceptible Plasmodium falciparum D6; type: toxicity, cell-based; conditions: read-out: Ratio IC50
Plasmodium falciparum [5] = assay: Antimalarial activity against mutidrug resistant Plasmodium falciparum TM91C235 after 48 hrs by [3H]hypoxanthine incorporation assay; type: functional, organism-based; method in brief: as §1
[6] = Half life in human liver microsomes at 1 uM by LC-MS/MS analysis; type: ADME
[7] = Selectivity index, ratio of IC50 for mouse RAW 264.7 cells to IC50 for chloroquine susceptible Plasmodium falciparum D6; type: toxicity; conditions: read-out: Ratio IC50
RAW264.7 = assay: Cytotoxicity against mouse RAW264.7 cells; type: cell-based
Plasmodium berghei [8] = assay: Antimalarial activity against Plasmodium berghei ANKA infected in C57Bl6 mouse at 160 mg/kg/day, po measured on day 3 to 5 by Thompson test; type: functional
Mus musculus = assay: Toxicity in Plasmodium berghei ANKA infected C57Bl6 mouse at 160 mg/kg/day, po administered for 3 days measured 2 times a day for 31 days; type: organism-based; conditions: in vivo, 744 h
Plasmodium berghei [9] = assay: Antimalarial activity against sporozoite stage of Plasmodium […] infected in human HepG2 cells; type: functional, organism-based
Plasmodium berghei [10] = assay: Antimalarial activity against sporozoite stage of Plasmodium berghei infected in human Huh7 cells assessed as remaining parasite infection at 5 uM pre-incubated for 24 hrs followed by parasite infection measured after 48 hrs by bioluminescence assay; conditions: Huh-7
Plasmodium berghei [11] = assay: Antimalarial activity against sporozoite stage of Plasmodium berghei infected in human Huh7 cells assessed as inhibition of parasite infection pre-incubated for 24 hrs followed by parasite infection measured after 48 hrs by bioluminescence assay; type: functional, organism-based; conditions: Huh-7
Plasmodium berghei [12] = assay: Antimalarial activity against Plasmodium berghei ANKA infected in C57Bl6 mouse at 80 mg/kg/day, po measured on day 3 to 5 by Thompson test; type: functional
Plasmodium berghei [13] = assay: Antimalarial activity against Plasmodium berghei ANKA infected in C57Bl6 mouse assessed as increase in cure rate at 80 mg/kg/day, po administered for day 3 to 5 by Thompson test; type: functional, organism-based
Method in brief: (§2)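 Modified Thompson test: C57Bl6 female mice inoculated intraperitoneally on day 0 with 1×10^6 P. berghei ANKA-infected erythrocytes; compound suspended in 0.5% hydroxyethylcellulose–0.1% Tween 80, given orally once daily on days 3, 4 and 5 post infection. Parasitemia by Giemsa-stained thin tail-blood smears on days 0, 3, 6, 10, 13, 17, 20, 24, 27, 31. Cure = survival without parasitemia to day 31.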

[14] = Inhibition of beta hematin formation measured as hemin equivalent after 18 hrs; type: physicochemical
Method in brief: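 Hemin (16 mM in DMSO) mixed with compound at 0.125–5 mol equiv to hemin, plus water and 8 M acetate buffer pH 5.2, 25% DMSO final. Incubated 18 h at 37 °C. Pellet washed with DMSO, dissolved in 0.1 M NaOH, absorbance read at 405 nm (corrected at 670 nm) against a hemin calibration.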

Plasmodium berghei [15] = assay: Antimalarial activity against Plasmodium berghei ANKA infected in C57Bl6 mouse assessed as reduction of parasitemia at 160 mg/kg/day, po administered for day 3 to 5 measured on day 6 by Thompson test; type: functional, organism-based; method in brief: as §2
Plasmodium berghei [16] = assay: Antimalarial activity against Plasmodium berghei ANKA infected in C57Bl6 mouse assessed as reduction of parasitemia at 160 mg/kg/day, po administered for day 3 to 5 measured after 10 to 14 days by Thompson test; type: functional, organism-based; method in brief: as §2
Plasmodium berghei [17] = assay: Antimalarial activity against Plasmodium berghei ANKA infected in po dosed C57Bl6 mouse administered on day 3 to 5 by Thompson test; type: functional; method in brief: as §2

Compound	IC50 (Plasmodium falciparum [1]) [nM]	half-life at 1 µM [2] [min]	IC50 (HepG2) [nM]	IC50 (Plasmodium falciparum [3]) [nM]	selectivity ratio [4]	IC50 (Plasmodium falciparum [5]) [nM]	half-life at 1 µM [6] [min]	Activity (Mus musculus)	also measured
CC(CCCNCC12CC3CC(CC(C3)C1)C2)Nc1ccnc2cc(Cl)ccc12 (stereo unspecified)	21	57	24300	22	1160	23	49	–	–
CC(CNc1ccnc2cc(Cl)ccc12)NCC12CC3CC(CC(C3)C1)C2 (stereo unspecified)	2	10	–	10	–	9	13	–	selectivity ratio [7]: 1890; IC50 (RAW264.7): 3770 nM
CCN(CC)CCCNc1c(F)cnc2cc(Cl)ccc12	–	–	–	–	–	–	–	Non-toxic	MST (Plasmodium berghei [8]): 14.6 days
C[C@@H]1CC[C@H]2[C@@H](C)C(=O)O[C@@H]3O[C@@]4(C)CC[C@@H]1[C@]32OO4 [ARTEMISININ]	9	–	–	7	–	13	–	–	IC50 (Plasmodium berghei [9]): 12000 nM
CC(CCNCC12CC3CC(CC(C3)C1)C2)Nc1nc2cc(Cl)ccc2cc1F (stereo unspecified)	–	–	–	–	–	–	–	–	% infection at 5 µM (Plasmodium berghei [10]): 2%; IC50 (Plasmodium berghei [11]): 1000 nM
CC(CCNCC12CC3CC(CC(C3)C1)C2)Nc1c(F)cnc2ccccc12 (stereo unspecified)	60	–	–	157	3	259	–	Non-toxic	MST (Plasmodium berghei [12]): 12.8 days; Activity (Plasmodium berghei [13]): inactive; IC50 [14]: 0.61 equiv
CC(CNCC12CC3CC(CC(C3)C1)C2)Nc1ccnc2cc(Cl)ccc12 (stereo unspecified)	1	10	–	3	–	1	11	–	selectivity ratio [7]: 2900; IC50 (RAW264.7): 2900 nM
CC(CCCNc1ccnc2cc(Cl)ccc12)NCCC12CC3CC(CC(C3)C1)C2 (stereo unspecified)	9	–	2600	81	289	47	–	–	–
O=C1C(O)=C([C@H]2CC[C@H](c3ccc(Cl)cc3)CC2)C(=O)c2ccccc21 [ATOVAQUONE]	–	–	–	–	–	–	–	–	IC50 (Plasmodium berghei [9]): 22 nM
CCN(CC)CCCNc1nc2cc(Cl)ccc2cc1F	–	–	–	–	–	–	–	Non-toxic	MST (Plasmodium berghei [8]): 20.2 days
CC(CCCNCCC12CC3CC(CC(C3)C1)C2)Nc1c(F)cnc2cc(Cl)ccc12 (stereo unspecified)	288	–	2610	547	9	590	–	–	–
O[C@@H](c1cc(C(F)(F)F)nc2c(C(F)(F)F)cccc12)[C@H]1CCCCN1 [(S,R)-MEFLOQUINE]	–	–	–	5	–	–	–	–	–
CC(CCNCCC12CC3CC(CC(C3)C1)C2)Nc1c(F)cnc2ccccc12 (stereo unspecified)	154	–	–	394	3	546	–	–	–
CC(CCNCC12CC3CC(CC(C3)C1)C2)Nc1ccnc2ccccc12 (stereo unspecified)	17	60	2320	185	136	135	60	Non-toxic	MST (Plasmodium berghei [12]): 15.2 days; Activity (Plasmodium berghei [13]): inactive; IC50 [14]: 1.22 equiv
CCN(CC)CCCC(C)Nc1nc2cc(Cl)ccc2cc1F (stereo unspecified)	–	–	–	–	–	–	–	–	% infection at 5 µM (Plasmodium berghei [10]): 40%; IC50 [14]: 2.43 equiv; IC50 (Plasmodium berghei [11]): 1000 nM
CC(CNc1ccnc2cc(Cl)ccc12)NCCC12CC3CC(CC(C3)C1)C2 (stereo unspecified)	6	60	25100	7	4190	7	27	Non-toxic	MST (Plasmodium berghei [12]): 15.3 days; Activity (Plasmodium berghei [15]): Active; Activity (Plasmodium berghei [16]): inactive; MAC (Plasmodium berghei [17]): 80 mg/kg/day
